Screening data (PubChem BioAssay)
Only some compounds are listed: those with a hit (about 0.75% of all), similar ones and a draw of the others.
ZTA DNA inh: ZTA (EBV) inhibition in EBNA-1 counter-screen. ZTA-DNA binding, fluorescence polarization. P03206. AID 2234. inhibition, % at 11 µM. hit rate 0.15% among 320,000; in the data active means inhibition above about 33%
ASAP1 inh: ASAP1 ArfGAP inhibition; Q9ULH1; ASAP1-stimulated ARF1 GTP hydrolysis, GDP FP detection; inhibition, % at 16.5 µM; hit rate 0.19% among 360,000; AID 624377; in the data active means inhibition above about 25%
Target sequence (Q9ULH1 325-724 limits assumed): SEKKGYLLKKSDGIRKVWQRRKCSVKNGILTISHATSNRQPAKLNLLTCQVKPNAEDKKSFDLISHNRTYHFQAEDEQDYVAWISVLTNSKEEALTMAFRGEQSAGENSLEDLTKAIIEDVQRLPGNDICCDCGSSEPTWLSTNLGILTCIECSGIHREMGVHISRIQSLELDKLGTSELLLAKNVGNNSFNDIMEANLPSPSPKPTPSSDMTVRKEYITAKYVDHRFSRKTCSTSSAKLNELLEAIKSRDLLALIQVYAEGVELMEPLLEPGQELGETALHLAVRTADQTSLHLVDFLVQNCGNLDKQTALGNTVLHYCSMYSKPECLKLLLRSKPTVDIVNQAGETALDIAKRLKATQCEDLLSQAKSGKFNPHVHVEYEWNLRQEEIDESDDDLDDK
ARFGAP1 inhibitor: inhibits rat ARF GTPase activating protein 1 | AID 651572 | hit rate 0.26% among 360,000 | Q62848 | inhibition, % at 16.5 µM | Arfgap1-stimulated ARF1 GTP hydrolysis, GDP FP detection;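 active means inhibition above a per-plate limit, mean inhibition of low control wells plus 3 SD, cut at about 25% in these data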
Target sequence (Q62848 1-136 limits assumed): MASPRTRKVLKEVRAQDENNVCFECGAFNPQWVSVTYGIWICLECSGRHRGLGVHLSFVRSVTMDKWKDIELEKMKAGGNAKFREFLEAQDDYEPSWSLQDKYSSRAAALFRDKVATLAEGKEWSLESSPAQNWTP
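Material: rat Arfgap1 GAP domain (His6, aa 1-136), purified enzyme. Also added: human ARF1(Δ1-17)-GTP substrate. Compound dosing: 16.5 µM single point, 1.26% DMSO. Timing: enzyme reaction 120 min at 25 °C after 20 min preincubation. Signal: GDP detection by fluorescence polarization. Read-out basis: percent inhibition of GAP-stimulated GDP formation, scaled between DMSO and no-Arfgap1 medians.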
EBNA-1 inhibitor: blocks EBNA-1 binding to DNA; EBNA-1 DNA binding, fluorescence polarization; inhibition, % at 14.8 µM; hit rate 0.34% among 300,000; in the data active means inhibition above about 28%
ARFGAP1 inh conf: rat ARFGAP1 inhibition, confirmed; shares compounds with ARFGAP1 inhibitor; ARFGAP1-stimulated ARF1 GTP hydrolysis, GDP tracer FP; hit rate 30% among 890; inhibition, % at 16.5 µM;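 active means average inhibition over triplicates above the hit cutoff set in the earlier primary screen, cut at about 25% in these data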
Large screens that a line does not name were inactive (follow-up assays come after a bar, where shown).

COc1ccc(CCn2c(SCC(=O)Nc3cc(C)on3)nc3ccsc3c2=O)cc1OC	ARFGAP1 inhibitor 37 | ARFGAP1 inh conf 35
COc1ccc(C2C(O)C(c3c[nH]c4ccccc34)=NN2C(=O)CCl)cc1 (configuration not stated)	ARFGAP1 inhibitor 26 | ARFGAP1 inh conf inactive
COc1ccc(CN(C)C(=O)[C@@H](Cc2ccccc2)NC(=O)[C@H]2O[C@@H](n3ccc(N)nc3=O)[C@H](O)[C@@H]2O)cc1OC	none (no result: ZTA DNA inh, EBNA-1 inhibitor)
NC1=NC[C@H](Cc2ccccc2)N1CCc1cc(C(F)(F)F)cc(C(F)(F)F)c1	ARFGAP1 inhibitor 25 | ARFGAP1 inh conf inactive
Nc1nc(/C=C/c2cccnc2)nc(-c2ccccc2O)n1	ARFGAP1 inhibitor 37 | ARFGAP1 inh conf 25
Cc1cccc(C)c1OCC(=O)N(Cc1cccs1)C1CCS(=O)(=O)C1 (configuration not stated)	none
COc1ccc(O)c(-c2cc(-c3ccccc3Cl)[nH]n2)c1	ARFGAP1 inhibitor 30 | ARFGAP1 inh conf inactive
Cc1ccc(C(C)C)c(OCc2ccc(C(=O)N/N=C/c3ccc(C(=O)O)cc3)cc2)c1	none
CCOc1cccc(C=NNc2nc(=O)cc(C(=O)OC)s2)c1O	none (no result: ZTA DNA inh, EBNA-1 inhibitor)
C=CCN=C1NC(c2ccccc2)C(C(=O)OC)=C(C)N1Cc1ccccc1C(F)(F)F (configuration not stated)	none (no result: ZTA DNA inh, EBNA-1 inhibitor)
CC1C(=O)N2CCCc3cc(NC(=O)C(=O)NCc4cccnc4)cc1c32 (configuration not stated)	ARFGAP1 inhibitor 27 | ARFGAP1 inh conf inactive
COc1ccccc1NS(=O)(=O)c1cc(NC(=O)c2cc(=O)[nH]c3ccccc23)ccc1N1CCOCC1	ARFGAP1 inhibitor 28 | ARFGAP1 inh conf inactive
C=CC[C@H](CC(=O)N[C@H](CO)Cc1ccccc1)C(=O)N[C@@H](COC(=O)[C@@H](CC=C)Cc1ccc(F)cc1)Cc1c[nH]c2ccccc12	none (no result: ZTA DNA inh, EBNA-1 inhibitor)
COc1ccc(OC)c(NC(=O)C2(C)CCN2Cc2ccccc2Cl)c1 (configuration not stated)	ARFGAP1 inhibitor 25 (no result: ZTA DNA inh, EBNA-1 inhibitor) | ARFGAP1 inh conf inactive
COc1ccc(/C=N/NC(=O)c2cc3cc(OC)c(OC)cc3[nH]2)cc1	ARFGAP1 inhibitor 39 | ARFGAP1 inh conf 51
COc1ccccc1CCn1cnc(-c2ccc(Cl)cc2)c1CC(C)C	none (no result: ZTA DNA inh, EBNA-1 inhibitor)
Clc1cccc(CNc2nc(-c3cccnc3)nc3ccccc23)c1	ARFGAP1 inhibitor 32 (no result: ZTA DNA inh, EBNA-1 inhibitor) | ARFGAP1 inh conf 27
Clc1cccc(Nc2nc(-c3ccncc3)nc3ccccc23)c1	ARFGAP1 inhibitor 39 | ARFGAP1 inh conf 50
O=C(N/N=C/c1c[nH]c2ccccc12)c1[nH]c2ccc(Br)cc2c1-c1ccccc1	ARFGAP1 inhibitor 30 (no result: ZTA DNA inh, EBNA-1 inhibitor) | ARFGAP1 inh conf inactive
Cc1cc2c(nc1C)CCCN2Cc1ccccn1	none (no result: ZTA DNA inh, EBNA-1 inhibitor)
Cc1ccccc1C(=O)N1CCC[C@@H]1C(=O)N1CCC[C@H]1C(=O)NCc1ccccc1	none (no result: ZTA DNA inh, EBNA-1 inhibitor)
Cc1[nH][nH]c(=O)c1C(c1c(C)[nH][nH]c1=O)c1cn(C)c2ccccc12	ARFGAP1 inhibitor 25 (no result: ZTA DNA inh, EBNA-1 inhibitor) | ARFGAP1 inh conf inactive
CC(=O)Nc1ccc(NC(=S)Nc2ccccc2)cc1	none
COc1ccc(NC(=O)N(C)[C@H]2C[C@H]3c4[nH]c5c(-c6ccccc6)cccc5c4CCN3C(=O)[C@H]2[C@H](C)O)cc1	none (no result: ZTA DNA inh, EBNA-1 inhibitor)
O=C1CSc2ccc(C(=O)Nc3cccc(S(=O)(=O)Nc4ccc(Br)cc4)c3)cc2N1	ARFGAP1 inhibitor 33 | ARFGAP1 inh conf 25
COc1ccc2c(c1)NC(C)(C)C=C2C	none
O=C1c2ccccc2C(Nc2ccc3c(c2)OCCO3)N1c1ccc(Cl)cn1 (configuration not stated)	ARFGAP1 inhibitor 25 | ARFGAP1 inh conf inactive
CCN(CC)CCNC(=O)c1ccc(NC(=O)CC(NC(=O)c2ccccc2Cl)c2ccccc2)cc1 (configuration not stated)	none
Cc1nn(Cc2ccc(C(=O)Nc3ccc(C(=O)OC(C)C)cc3)o2)c(C)c1Cl	ARFGAP1 inhibitor 26 | ARFGAP1 inh conf 27
C=CCN=C1NC(c2ccc(F)cc2)C(C(=O)OC)=C(C)N1C (configuration not stated)	none (no result: ZTA DNA inh, EBNA-1 inhibitor)
CCN1CCN(C(=O)Cn2ncc3c([nH]c4ccc(C)cc43)c2=O)CC1	ARFGAP1 inhibitor 25 | ARFGAP1 inh conf 29
COc1cc(Cl)cc(/C=N\NC(=O)c2ccc3c(c2)OCO3)c1O	ARFGAP1 inhibitor 34 (no result: ZTA DNA inh, EBNA-1 inhibitor) | ARFGAP1 inh conf 43
O=C(CSc1nc2ccc(NC(=O)CSc3nnnn3Cc3ccccc3)cc2s1)Nc1ccccc1	none
CC(=O)Nc1ccc(SC(Sc2ccc(NC(C)=O)cc2)c2ccccc2)cc1	ARFGAP1 inhibitor 30 (no result: ZTA DNA inh, EBNA-1 inhibitor) | ARFGAP1 inh conf inactive
